In ChEMBL document CHEMBL4261538, “Synthesis and molecular docking studies of xanthone attached amino acids as potential antimicrobial and anti-inflammatory agents” (Medchemcomm, 2017):
Activity calls are given as the source filed them. The calls are words filed in the database; no cut-off is given here.

Key:
[1] = system: Staphylococcus aureus; experiment: Antibacterial activity against Staphylococcus aureus at 25 ug/ml incubated for 24 hrs by agar well diffusion method; format: functional; conditions: read-out: DIZ
Outline: (§1)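 Bacteria grown in nutrient broth at 37 °C for 24 h, then subcultured at room temperature. Compounds dissolved in DMSO at 5 mg mL⁻¹ and 5–20 µL added to 6 mm wells, giving 25, 50, 75, 100 µg per well. Gentamicin was the positive control and DMSO the negative control. Plates held at 37 °C for 24 h, then inhibition zone diameter (mm) measured. Values are means of three determinations.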

[2] = system: Staphylococcus aureus; experiment: Antibacterial activity against Staphylococcus aureus at 50 ug/ml incubated for 24 hrs by agar well diffusion method; format: functional; conditions: read-out: DIZ; outline: as §1
[3] = system: Staphylococcus aureus; experiment: Antibacterial activity against Staphylococcus aureus at 75 ug/ml incubated for 24 hrs by agar well diffusion method; format: functional; conditions: read-out: DIZ; outline: as §1
[4] = system: Staphylococcus aureus; experiment: Antibacterial activity against Staphylococcus aureus at 100 ug/ml incubated for 24 hrs by agar well diffusion method; format: functional; conditions: read-out: DIZ; outline: as §1
[5] = system: Bacillus subtilis; experiment: Antibacterial activity against Bacillus subtilis at 25 ug/ml incubated for 24 hrs by agar well diffusion method; format: functional; conditions: read-out: DIZ; outline: as §1
[6] = system: Bacillus subtilis; experiment: Antibacterial activity against Bacillus subtilis at 50 ug/ml incubated for 24 hrs by agar well diffusion method; format: functional; conditions: read-out: DIZ; outline: as §1
[7] = system: Bacillus subtilis; experiment: Antibacterial activity against Bacillus subtilis at 75 ug/ml incubated for 24 hrs by agar well diffusion method; format: functional; conditions: read-out: DIZ; outline: as §1
[8] = system: Bacillus subtilis; experiment: Antibacterial activity against Bacillus subtilis at 100 ug/ml incubated for 24 hrs by agar well diffusion method; format: functional; conditions: read-out: DIZ; outline: as §1
[9] = system: Escherichia coli; experiment: Antibacterial activity against Escherichia coli at 25 ug/ml incubated for 24 hrs by agar well diffusion method; format: functional; conditions: read-out: DIZ; outline: as §1
[10] = system: Escherichia coli; experiment: Antibacterial activity against Escherichia coli at 50 ug/ml incubated for 24 hrs by agar well diffusion method; format: functional; conditions: read-out: DIZ; outline: as §1
[11] = system: Escherichia coli; experiment: Antibacterial activity against Escherichia coli at 75 ug/ml incubated for 24 hrs by agar well diffusion method; format: functional; conditions: read-out: DIZ; outline: as §1
[12] = system: Escherichia coli; experiment: Antibacterial activity against Escherichia coli at 100 ug/ml incubated for 24 hrs by agar well diffusion method; format: functional; conditions: read-out: DIZ; outline: as §1
[13] = system: Klebsiella pneumoniae; experiment: Antibacterial activity against Klebsiella pneumoniae at 25 ug/ml incubated for 24 hrs by agar well diffusion method; format: functional; conditions: read-out: DIZ; outline: as §1
[14] = system: Klebsiella pneumoniae; experiment: Antibacterial activity against Klebsiella pneumoniae at 50 ug/ml incubated for 24 hrs by agar well diffusion method; format: functional; conditions: read-out: DIZ; outline: as §1
[15] = system: Klebsiella pneumoniae; experiment: Antibacterial activity against Klebsiella pneumoniae at 75 ug/ml incubated for 24 hrs by agar well diffusion method; format: functional; conditions: read-out: DIZ; outline: as §1
[16] = system: Klebsiella pneumoniae; experiment: Antibacterial activity against Klebsiella pneumoniae at 100 ug/ml incubated for 24 hrs by agar well diffusion method; format: functional; conditions: read-out: DIZ; outline: as §1
[17] = system: Aspergillus niger; experiment: Antifungal activity against Aspergillus niger at 25 ug/ml incubated for 48 hrs by agar well diffusion method; format: functional; conditions: read-out: DIZ
Outline: (§2)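 Compounds dissolved in DMSO at 5 mg mL⁻¹ and 5–20 µL added to 6 mm wells, giving 25, 50, 75, 100 µg per well. Bavistin was the positive control and DMSO the negative control. Plates incubated at 28 °C for 48 h, then inhibition zone diameter (mm) measured. Values are means of three determinations.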

[18] = system: Aspergillus niger; experiment: Antifungal activity against Aspergillus niger at 50 ug/ml incubated for 48 hrs by agar well diffusion method; format: functional; conditions: read-out: DIZ; outline: as §2
[19] = system: Aspergillus niger; experiment: Antifungal activity against Aspergillus niger at 75 ug/ml incubated for 48 hrs by agar well diffusion method; format: functional; conditions: read-out: DIZ; outline: as §2
[20] = system: Aspergillus niger; experiment: Antifungal activity against Aspergillus niger at 100 ug/ml incubated for 48 hrs by agar well diffusion method; format: functional; conditions: read-out: DIZ; outline: as §2
[21] = system: Candida albicans; experiment: Antifungal activity against Candida albicans at 25 ug/ml incubated for 48 hrs by agar well diffusion method; format: functional; conditions: read-out: DIZ; outline: as §2
[22] = system: Candida albicans; experiment: Antifungal activity against Candida albicans at 50 ug/ml incubated for 48 hrs by agar well diffusion method; format: functional; conditions: read-out: DIZ; outline: as §2
[23] = system: Candida albicans; experiment: Antifungal activity against Candida albicans at 75 ug/ml incubated for 48 hrs by agar well diffusion method; format: functional; conditions: read-out: DIZ; outline: as §2
[24] = system: Candida albicans; experiment: Antifungal activity against Candida albicans at 100 ug/ml incubated for 48 hrs by agar well diffusion method; format: functional; conditions: read-out: DIZ; outline: as §2
[25] = system: Fusarium oxysporum; experiment: Antifungal activity against Fusarium oxysporum at 25 ug/ml incubated for 48 hrs by agar well diffusion method; format: functional; conditions: read-out: DIZ; outline: as §2
[26] = system: Fusarium oxysporum; experiment: Antifungal activity against Fusarium oxysporum at 50 ug/ml incubated for 48 hrs by agar well diffusion method; format: functional; conditions: read-out: DIZ; outline: as §2
[27] = system: Fusarium oxysporum; experiment: Antifungal activity against Fusarium oxysporum at 75 ug/ml incubated for 48 hrs by agar well diffusion method; format: functional; conditions: read-out: DIZ; outline: as §2
[28] = system: Fusarium oxysporum; experiment: Antifungal activity against Fusarium oxysporum at 100 ug/ml incubated for 48 hrs by agar well diffusion method; format: functional; conditions: read-out: DIZ; outline: as §2
[29] = system: Staphylococcus aureus; experiment: Antibacterial activity against Staphylococcus aureus incubated for 24 hrs by microdilution method; format: functional
[30] = system: Bacillus subtilis; experiment: Antibacterial activity against Bacillus subtilis incubated for 24 hrs by microdilution method; format: functional
[31] = system: Escherichia coli; experiment: Antibacterial activity against Escherichia coli incubated for 24 hrs by microdilution method; format: functional
[32] = system: Klebsiella pneumoniae; experiment: Antibacterial activity against Klebsiella pneumoniae incubated for 24 hrs by microdilution method; format: functional
[33] = system: Aspergillus niger; experiment: Antifungal activity against Aspergillus niger incubated for 48 to 72 hrs by microdilution method; format: functional
Outline: (§3)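 Sabouraud agar plates inoculated with fungal suspension at 10⁵ CFU mL⁻¹ plus serially diluted compounds and bavistin reference, both in DMSO. Incubated at 25 °C for 48–72 h. MIC is the lowest concentration completely inhibiting growth. Values are means of three determinations.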

[34] = system: Candida albicans; experiment: Antifungal activity against Candida albicans incubated for 48 to 72 hrs by microdilution method; format: functional; outline: as §3
[35] = system: Fusarium oxysporum; experiment: Antifungal activity against Fusarium oxysporum incubated for 48 to 72 hrs by microdilution method; format: functional; outline: as §3
[36] = system: Staphylococcus aureus; experiment: Induction of cell membrane damage in Staphylococcus aureus assessed as cell content leakage at MIC after 2 hrs by SEM analysis; format: functional, organism-based
[37] = system: Erythrocyte; experiment: Anti-inflammatory activity in human RBC assessed as inhibition of hypotonic solution-induced hemolysis after 10 mins by spectrophotometric method; format: functional, cell-based
Outline: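 Human blood (heparinized) washed with 0.9% saline, packed cells made into a 40% v/v stock in isotonic phosphate buffer (154 mM NaCl, 10 mM sodium phosphate, pH 7.4). Stock RBC mixed with hypotonic buffer (50 mM NaCl, 10 mM phosphate, pH 7.4) plus sample at 20–100 µg mL⁻¹.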

[38] = system: Staphylococcus aureus; experiment: Induction of cell membrane damage in Staphylococcus aureus assessed as cell content leakage at MIC by spectrophotometric method; format: functional, organism-based; conditions: TDE = time-dependent effect
Outline: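 Log-phase S. aureus inoculated into 0.1% sterile peptone water, with an untreated control, and held at 37 °C for 0, 30, 60 and 120 min. 1 mL of broth centrifuged and supernatant OD read at 260 nm to measure released DNA. Run in triplicate, repeated three times.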

Work on Cl.N[C@@H](Cc1ccc(O)cc1)C(=O)Oc1ccc2c(=O)c3ccccc3oc2c1 yielded a zone of inhibition at 25 µg/mL [1] of 23 mm, a zone of inhibition at 50 µg/mL [2] of 27 mm and a zone of inhibition at 75 µg/mL [3] of 35 mm. It also gave a zone of inhibition at 100 µg/mL [4] of 39 mm, a zone of inhibition at 25 µg/mL [5] of 23 mm and a zone of inhibition at 50 µg/mL [6] of 26 mm. For the same compound, the zone of inhibition at 75 µg/mL [7] was 38 mm, the zone of inhibition at 100 µg/mL [8] was 40 mm and the zone of inhibition at 25 µg/mL [9] was 21 mm. It also gave a zone of inhibition at 50 µg/mL [10] of 26 mm, a zone of inhibition at 75 µg/mL [11] of 34 mm and a zone of inhibition at 100 µg/mL [12] of 39 mm. For the same compound, the zone of inhibition at 25 µg/mL [13] was 21 mm, the zone of inhibition at 50 µg/mL [14] was 26 mm and the zone of inhibition at 75 µg/mL [15] was 31 mm. For the same compound, the zone of inhibition at 100 µg/mL [16] was 37 mm, the zone of inhibition at 25 µg/mL [17] was 24 mm and the zone of inhibition at 50 µg/mL [18] was 31 mm. For the same compound, the zone of inhibition at 75 µg/mL [19] was 38 mm, the zone of inhibition at 100 µg/mL [20] was 40 mm and the zone of inhibition at 25 µg/mL [21] was 23 mm. The zone of inhibition at 50 µg/mL [22] was 30 mm, the zone of inhibition at 75 µg/mL [23] was 36 mm and the zone of inhibition at 100 µg/mL [24] was 39 mm. It also gave a zone of inhibition at 25 µg/mL [25] of 21 mm, a zone of inhibition at 50 µg/mL [26] of 28 mm and a zone of inhibition at 75 µg/mL [27] of 35 mm. It also gave a zone of inhibition at 100 µg/mL [28] of 41 mm, an MIC [29] of 18 µg/mL and an MIC [30] of 19 µg/mL. The MIC [31] was 20 µg/mL, the MIC [32] was 17 µg/mL and the MIC [33] was 21 µg/mL. The MIC [34] was 23 µg/mL, the MIC [35] was 23 µg/mL and the Activity [36] was “Active”. It also gave an IC50 [37] of 32 µg/mL.
In the case of Cl.N[C@@H](Cc1c[nH]c2ccccc12)C(=O)Oc1ccc2c(=O)c3ccccc3oc2c1, the zone of inhibition at 25 µg/mL [1] is reported as 24 mm, the zone of inhibition at 50 µg/mL [2] is reported as 31 mm and the zone of inhibition at 75 µg/mL [3] is reported as 37 mm. The zone of inhibition at 100 µg/mL [4] was 42 mm, the zone of inhibition at 25 µg/mL [5] was 26 mm and the zone of inhibition at 50 µg/mL [6] was 32 mm. For the same compound, the zone of inhibition at 75 µg/mL [7] was 36 mm, the zone of inhibition at 100 µg/mL [8] was 43 mm and the zone of inhibition at 25 µg/mL [9] was 26 mm. It also gave a zone of inhibition at 50 µg/mL [10] of 31 mm, a zone of inhibition at 75 µg/mL [11] of 38 mm and a zone of inhibition at 100 µg/mL [12] of 43 mm. It also gave a zone of inhibition at 25 µg/mL [13] of 23 mm, a zone of inhibition at 50 µg/mL [14] of 30 mm and a zone of inhibition at 75 µg/mL [15] of 37 mm. The zone of inhibition at 100 µg/mL [16] was 44 mm, the zone of inhibition at 25 µg/mL [17] was 28 mm and the zone of inhibition at 50 µg/mL [18] was 31 mm. The zone of inhibition at 75 µg/mL [19] was 40 mm, the zone of inhibition at 100 µg/mL [20] was 46 mm and the zone of inhibition at 25 µg/mL [21] was 26 mm. The zone of inhibition at 50 µg/mL [22] was 33 mm, the zone of inhibition at 75 µg/mL [23] was 39 mm and the zone of inhibition at 100 µg/mL [24] was 44 mm. For the same compound, the zone of inhibition at 25 µg/mL [25] was 25 mm, the zone of inhibition at 50 µg/mL [26] was 32 mm and the zone of inhibition at 75 µg/mL [27] was 37 mm. The zone of inhibition at 100 µg/mL [28] was 42 mm, the MIC [29] was 16 µg/mL and the MIC [30] was 16 µg/mL. For the same compound, the MIC [31] was 15 µg/mL, the MIC [32] was 22 µg/mL and the MIC [33] was 21 µg/mL. For the same compound, the MIC [34] was 20 µg/mL, the MIC [35] was 20 µg/mL and the Activity [38] was “Tde”. For the same compound, the IC50 [37] was 26 µg/mL.
